In assay [1] the target is Pantothenate synthetase (Mycobacterium tuberculosis (strain ATCC 25618 / H37Rv)) (UniProt P9WIL5). Briefly: Recombinant Mtb pantothenate synthetase (PanC) inhibitors, coupled enzyme, confirmatory (AID 375; call rule not given here;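 note: 0% = full reaction with vehicle and 100% = no enzyme background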). To be noted: coupled enzyme assay; at 10 µM, stronger effect = higher value.
A short description of assay [2]: reducers of endogenous Her2 protein level, primary screen, SKBR3 breast tumor cells, AlphaScreen, ATP viability (AID 461;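 active = Her2 level under about 52% in both replicate screens, with viability over 70% of control, limit read from the data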;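 for Her2 level: lower value means less Her2 protein in the cells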;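 for viability: percent of carrier control wells set as 100% viability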). To be noted: 18-24 h, measured here: SKBR3 viability, ATP luminescence, at 10 µM.
Assay [3] has as its target Receptor tyrosine-protein kinase erbB-2 (Homo sapiens) (UniProt P04626). The assay is described as above. To be noted: 18-24 h, at 10 µM, stronger effect = lower value.
Assay [4] in a line: SK-BR-3 cell growth inhibitors, pilot screen, 24 h, human (AID 572;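 active = viability at or below 10% of carrier control in both of two separate runs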;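 note: compound exposure lasted between 18 and 24 h rather than exactly 24 h; 100% = carrier-treated control wells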). To be noted: SK-BR-3 viability, CellTiter-Glo luminescence, at 10 µM, stronger effect = lower value.
A short description of assay [5]: HUVEC growth inhibition – cell-based, human, primary screen (AID 575;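 active = viability at or below 30% in both replicate assays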;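 note: 100% = median of untreated cell wells with 0.1% DMSO on each plate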). To be noted: HUVEC proliferation, CellTiter-Glo luminescence, 72 h; at 10 µM; stronger effect = lower value. Put shortly:
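system = HUVEC primary cells | amount = 1250 cells/well | buffer or medium = supplemented EBM, 2% fetal bovine serum | dosing = single-point 10 µM, DMSO 0.1% final | times = 72 h compound incubation | detection = CTG luminescence | read-out = % viability relative to median vehicle-well signal on each plate | control set = vehicle and MePR control wells | format = collagen-coated 384-well format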

The nature of assay [6]: growth inhibitors of H69AR lung tumor, primary screen, human, duplicate replicates (AID 580;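 active = viability at or under a set limit in both replicates, limit being median viability minus 3 SD, cut at about 48% in these data, passing the limit was not always enough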;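 note: 100% = mean luminescence of untreated wells and 0% = no signal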). To be noted: H69AR lung tumor cells viability, ATP luminescence, 72 h; at 10 µM; stronger effect = lower value.
A short description of assay [7]: reversal of MRP1-mediated doxorubicin resistance, pilot screen, H69AR cells, doxorubicin co-treatment (AID 601). As to conditions: CellTiter-Glo, 72 h, at 10 µM; for differential viability (reversal): stronger effect = higher value.
The nature of assay [8]: 384-well plate pilot, post-Golgi transport modulator project, inhibition of yeast transport mutant growth (AID 636; in the data active = inhibition above about 31%). As to conditions: absorbance 615 nm, about 18 h, stronger effect = higher value.
Assay [9] is described as follows: growth suppression of yeast trafficking mutant, preliminary HTS, modulators of trafficking downstream of Golgi apparatus project, 1536-format plate, OD 615 nm (AID 637; in the data active = inhibition above about 30%). As to conditions: yeast transport mutant growth, absorbance 615 nm, 18 h; stronger effect = higher value.
[10] abbreviates: H69AR cells + 2 uM doxorubicin, measured here: viability with 2 uM doxorubicin, stronger effect = lower value.
Setting [11] is: H69AR cells, compound alone cytotoxicity.

The values below come from PubChem BioAssay.

Active and inactive are the calls of the source.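 Rule for the calls, unless noted: active = viability loss from added drug above about 55%, and viability with drug at most 40%, in both replicates (limit read from the data, passing the limit was not always enough); inconclusive = both conditions met in only one replicate; inactive = neither replicate meets both conditions.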

Chain of Pantothenate synthetase (Mycobacterium tuberculosis (strain ATCC 25618 / H37Rv)) (P9WIL5 whole entry, looked up): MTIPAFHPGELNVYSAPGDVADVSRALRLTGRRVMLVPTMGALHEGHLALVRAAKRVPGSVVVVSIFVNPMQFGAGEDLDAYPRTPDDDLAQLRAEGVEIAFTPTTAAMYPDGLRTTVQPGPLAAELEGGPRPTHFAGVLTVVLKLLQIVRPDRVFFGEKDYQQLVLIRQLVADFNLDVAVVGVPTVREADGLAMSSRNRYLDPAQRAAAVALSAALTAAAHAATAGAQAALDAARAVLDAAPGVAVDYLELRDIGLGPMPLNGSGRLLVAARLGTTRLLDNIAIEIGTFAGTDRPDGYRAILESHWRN
Chain of Receptor tyrosine-protein kinase erbB-2 (Homo sapiens) (P04626 whole entry, looked up): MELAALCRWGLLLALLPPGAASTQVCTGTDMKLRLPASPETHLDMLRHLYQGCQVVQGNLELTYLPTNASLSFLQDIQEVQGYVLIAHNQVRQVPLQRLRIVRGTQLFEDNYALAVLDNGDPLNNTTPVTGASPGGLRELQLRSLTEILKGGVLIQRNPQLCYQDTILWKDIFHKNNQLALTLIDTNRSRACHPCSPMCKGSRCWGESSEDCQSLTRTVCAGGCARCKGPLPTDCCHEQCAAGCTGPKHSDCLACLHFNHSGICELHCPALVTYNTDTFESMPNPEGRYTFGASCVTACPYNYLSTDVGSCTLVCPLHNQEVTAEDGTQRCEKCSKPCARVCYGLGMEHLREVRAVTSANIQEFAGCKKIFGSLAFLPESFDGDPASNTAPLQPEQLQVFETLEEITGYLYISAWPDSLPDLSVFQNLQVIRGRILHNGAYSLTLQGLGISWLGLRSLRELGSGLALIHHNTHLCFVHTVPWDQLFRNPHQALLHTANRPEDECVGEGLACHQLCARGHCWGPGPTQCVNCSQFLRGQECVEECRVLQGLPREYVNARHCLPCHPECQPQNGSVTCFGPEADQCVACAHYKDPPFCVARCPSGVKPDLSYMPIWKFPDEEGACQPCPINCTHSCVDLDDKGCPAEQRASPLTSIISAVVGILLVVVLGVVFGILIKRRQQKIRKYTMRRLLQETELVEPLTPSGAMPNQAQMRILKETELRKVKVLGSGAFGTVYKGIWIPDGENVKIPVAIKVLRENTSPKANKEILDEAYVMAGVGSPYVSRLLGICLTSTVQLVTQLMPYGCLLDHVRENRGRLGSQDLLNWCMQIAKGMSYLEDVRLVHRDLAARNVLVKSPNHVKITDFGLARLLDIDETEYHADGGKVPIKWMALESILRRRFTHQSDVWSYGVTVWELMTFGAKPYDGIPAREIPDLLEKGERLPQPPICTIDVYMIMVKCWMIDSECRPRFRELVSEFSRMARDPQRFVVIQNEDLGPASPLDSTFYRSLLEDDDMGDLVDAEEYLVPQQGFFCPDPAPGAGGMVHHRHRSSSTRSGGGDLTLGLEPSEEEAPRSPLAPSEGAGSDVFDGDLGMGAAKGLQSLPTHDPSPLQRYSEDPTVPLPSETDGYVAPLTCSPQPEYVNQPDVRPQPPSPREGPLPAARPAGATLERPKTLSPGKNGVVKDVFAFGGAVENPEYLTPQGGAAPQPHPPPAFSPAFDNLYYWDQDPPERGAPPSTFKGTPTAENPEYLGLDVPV

As usually defined, the inhibition is the change of the read-out against control, counted positive when it falls. By viability is commonly meant a read-out of living cells in per cent, often relative to untreated cells. As for `O=C(CCCOc1ccc(Cl)cc1Cl)N1CCC2(CC1)OCCO2`, the inhibition in [1] is 0% (inactive); in [8], -5% (inactive); in assay [9], -2% (inactive). The viability in [2] was 106%; in assay [4], 106% (inactive); in assay [5], 93.3% (inactive); in assay [6], 92.5% (inactive); in [7] (setting [10]), 81.5%; in assay [7] (setting [11]), 92.5%. Also, the Her2 level in assay [3] was 96.5% (inactive). For the same compound, the differential viability (reversal) in [7] (H69AR cells + 2 uM doxorubicin) was 11.1% (inactive).
For `CSc1ccc(C(=O)C(C)(C)N2CCOCC2)cc1`, the inhibition was 0% (inactive) in assay [1], -2.76% (inactive) in [8] and 6.56% (inactive) in assay [9]. Further, the viability was 106% in assay [2]; 106% (inactive) in [4]; 112% (inactive) in [5]; 105% (inactive) in assay [6]; 87.2% in assay [7] (setting [10]); 105% in assay [7] (setting [11]). For the same compound, the Her2 level in assay [3] was 107% (inactive). Besides, the differential viability (reversal) in assay [7] (H69AR cells + 2 uM doxorubicin) is 18.2% (inactive).
For the compound `N#Cc1ccccc1Cn1cc(C(=O)c2ccco2)c2ccccc21`, the inhibition in assay [1] was 0% (inactive); in assay [8], -4.32% (inactive); in assay [9], 14.5% (inactive). The viability is 98.5% in assay [2]; 98.5% (inactive) in assay [4]; 105% (inactive) in assay [5]; 82% (inactive) in assay [6]; 85% in assay [7] (setting [10]); 82% in [7] (setting [11]). In addition, the Her2 level in assay [3] is 96% (inactive). The differential viability (reversal) in [7] (H69AR cells + 2 uM doxorubicin) is -3.02% (inactive).
`O=C(NCc1ccccn1)c1ccccc1Cl`: the inhibition was 0% (inactive) in assay [1], -7.95% (inactive) in assay [8] and 0.63% (inactive) in assay [9]. Moreover, the viability was 91.5% in assay [2]; 91.5% (inactive) in [4]; 91.2% (inactive) in [5]; 98% (inactive) in assay [6]; 81.5% in assay [7] (setting [10]); 98% in assay [7] (setting [11]). In addition, the Her2 level in [3] is 76.5% (inactive). Moreover, in assay [7] (H69AR cells + 2 uM doxorubicin), the differential viability (reversal) was 16.5% (inactive).
Consider `CC(=NCc1ccc2c(c1)OCO2)c1c(O)n(C)c(=O)n(C)c1=O`, for which the inhibition in assay [1] is 6% (inactive); in assay [8], -4.42% (inactive); in [9] it was -2% (inactive). Besides, the viability is 94% in assay [2]; 94% (inactive) in assay [4]; 92.8% (inactive) in [5]; 98% (inactive) in assay [6]; 96.9% in assay [7] (setting [10]); 98% in assay [7] (setting [11]). Besides, the Her2 level in assay [3] is 90% (inactive). Besides, in assay [7] (H69AR cells + 2 uM doxorubicin), the differential viability (reversal) is 1.15% (inactive).
For `Cc1ccc(OCC(=O)NCCN2CCN(C(=O)COc3ccc(C)cc3)CC2)cc1`, the figures for the inhibition in assay [1], in [8] and in assay [9] were 0% (inactive), -1.76% (inactive) and -5.56% (inactive), respectively. The viability in assay [2] is 124%; in assay [4], 124% (inactive); in assay [5], 88.5% (inactive); in assay [6], 95.2% (inactive); in assay [7] (setting [10]), 93.9%; in [7] (setting [11]) it was 95.2%. Also, the Her2 level in [3] was 106% (inactive). The differential viability (reversal) in assay [7] (H69AR cells + 2 uM doxorubicin) was 1.29% (inactive).
For the compound `O=C(C1CCCN(S(=O)(=O)c2cccc3nsnc23)C1)N1CCC2(CC1)OCCO2` (configuration not stated), the inhibition in [1] is 0% (inactive); in assay [8], -5% (inactive); in [9] it was 1.33% (inactive). Also, the viability in [2] was 97%; in [4], 97% (inactive); in assay [5], 100% (inactive); in [6] it was 81.6% (inactive); in assay [7] (setting [10]), 98.5%; in assay [7] (setting [11]) it was 81.6%. The Her2 level in assay [3] was 100% (inactive). Moreover, the differential viability (reversal) in assay [7] (H69AR cells + 2 uM doxorubicin) is -16.9% (inactive).
Consider `C=CCn1c(O)c(C(C)=NCCCO)c(=O)[nH]c1=O`, for which the values for the inhibition in assay [1], in assay [8] and in assay [9] were 0% (inactive), -4.94% (inactive) and -8.5% (inactive), respectively. The viability in assay [2] was 93%; in assay [4], 93% (inactive); in [5], 107% (inactive); in assay [6], 94.3% (inactive); in assay [7] (setting [10]) it was 92.1%; in assay [7] (setting [11]), 94.3%. Also, the Her2 level in assay [3] was 114% (inactive). The differential viability (reversal) in assay [7] (H69AR cells + 2 uM doxorubicin) was 2.26% (inactive).
`COc1ccc(C2NCc3ccc4c(c3-n3cccc32)OCO4)cc1O` (configuration not stated): the inhibition in assay [1] is 0% (inactive); in [8], -5.79% (inactive); in assay [9], -5.56% (inactive). Further, the viability in assay [2] is 110%; in assay [4], 110% (inactive); in assay [5], 40.7% (inactive); in assay [6], 25.5% (active); in assay [7] (setting [10]), 67%; in assay [7] (setting [11]), 25.5%. Also, the Her2 level in assay [3] is 73% (inactive). Further, in [7] (H69AR cells + 2 uM doxorubicin), the differential viability (reversal) was -41.5% (inactive).
For the compound `CSc1ccc(CNC2CN3CCC2CC3)cc1` (configuration not stated), the inhibition in assay [1] was 0% (inactive); in assay [8] it was -3.47% (inactive); in [9] it was -3.77% (inactive). Moreover, the viability in assay [2] was 89.5%; in assay [4], 89.5% (inactive); in [5] it was 91.2% (inactive); in [6] it was 89.1% (inactive); in assay [7] (setting [10]) it was 81.8%; in assay [7] (setting [11]), 89.1%. Besides, in assay [3], the Her2 level was 93.5% (inactive). Besides, in assay [7] (H69AR cells + 2 uM doxorubicin), the differential viability (reversal) is 7.31% (inactive).
`Cc1nn(Cc2ccccc2Cl)c(Cl)c1C(=O)OCC(=O)NCc1ccco1`: the inhibition is 0% (inactive) in assay [1], -3.2% (inactive) in assay [8] and -0.82% (inactive) in assay [9]. The viability in [2] was 85%; in [4], 85% (inactive); in [5] it was 98.6% (inactive); in assay [6], 85.6% (inactive); in assay [7] (setting [10]) it was 92.3%; in [7] (setting [11]) it was 85.6%. The Her2 level in [3] was 76% (inactive). In assay [7] (H69AR cells + 2 uM doxorubicin), the differential viability (reversal) is -6.68% (inactive).
In the case of `N#Cc1ccccc1Cn1cc(C(=O)C2CC2)c2ccccc21`, the inhibition in assay [1] was 0% (inactive); in assay [8] it was -3.38% (inactive); in [9], -5.5% (inactive). Moreover, the viability in assay [2] was 86%; in assay [4] it was 86% (inactive); in [5], 81.5% (inactive); in assay [6], 59.4% (inactive); in [7] (setting [10]) it was 91.8%; in [7] (setting [11]) it was 59.4%. The Her2 level in assay [3] was 103% (inactive). Also, the differential viability (reversal) in assay [7] (H69AR cells + 2 uM doxorubicin) was -32.4% (inactive).
